Results taken from ChEMBL document CHEMBL1122876, “Quantitative structure-activity relationship of antifolate inhibition of bacteria cell cultures resistant and sensitive to methotrexate” (1985).
Several values for one entry are separate records, joined by “and”; a condition that tells them apart may be missing. Identical values can stand only once.

Columns and labels:
[1] = system: Escherichia coli; experiment: Inhibition of growth of methotrexate-resistant (MB1428) strain of Escherichia coli cells.; type: functional
Procedure, shortened: (§1)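 E. coli cultures kept on nutrient agar slants. Inoculum from two serial 24 h, 37 °C transfers in glucose-salts medium with 0.6% vitamin-free acid-hydrolyzed casein, washed twice, then diluted to about 15 cells/mL. Each 10 mL tube held basal medium, 25% glucose solution (1 mL) and inhibitor dissolved in water or 0.04 M HCl, diluted in sterile water. C = molar concentration giving 50% culture inhibition.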

[2] = system: Escherichia coli; experiment: Inhibition of growth of methotrexate-sensitive (MB1417) strain of Escherichia coli cells.; type: functional; procedure, shortened: as §1
[3] = system: Escherichia coli; experiment: Compound was evaluated for the inhibition of growth of methotrexate resistant (MB1428) strain of Escherichia coli cells; d=values could not be determined due to solubility problems encountered with these congener; type: functional, organism-based; procedure, shortened: as §1
[4] = system: Escherichia coli; experiment: Inhibition of growth of methotrexate resistant (MB1428) strain of Escherichia coli cells; type: functional; procedure, shortened: as §1
[5] = system: Escherichia coli; experiment: Inhibition of growth of methotrexate sensitive (MB1417) strain of Escherichia coli cells; type: functional; procedure, shortened: as §1
[6] = target: T1, Dihydrofolate reductase type 1 (Escherichia coli) (UniProt P00382)
T1 sequence (whole entry): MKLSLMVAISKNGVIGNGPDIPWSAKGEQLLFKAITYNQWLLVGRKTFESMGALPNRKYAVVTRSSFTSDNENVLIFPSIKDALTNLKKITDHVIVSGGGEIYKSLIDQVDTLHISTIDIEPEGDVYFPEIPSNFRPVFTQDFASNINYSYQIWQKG

[7] = system: Escherichia coli; experiment: The compound was evaluated for the inhibition of growth of methotrexate resistant (MB1428) strain of Escherichia coli cells; d=values could not be determined due to solubility problems encountered with these congener; type: functional, organism-based
[8] = system: Escherichia coli; experiment: Compound was evaluated for the inhibition of growth of methotrexate sensitive (MB1417) strain of Escherichia coli cells; d=values could not be determined due to solubility problems encountered with these congener; type: functional, organism-based; procedure, shortened: as §1

Row | Compound | Log 1/C [1] | Log 1/C [2] | other results
1 | COc1ccc(OC)c(Cc2cnc3nc(N)nc(N)c3c2C)c1 [PIRITREXIM] | 4.56 | 5.95 | 
2 | Nc1ncc(Cc2ccc(Br)cc2)c(N)n1 | 3.69 | 5.12 | 
3 | CCc1nc(N)nc(N)c1-c1ccc(Cl)cc1 [PYRIMETHAMINE] | 3.56 | 4.21 | 
4 | CC(=O)Nc1ccc(Cc2cnc(N)nc2N)cc1 | 3.03 | 4.08 | 
5 | COCc1cccc(Cc2cnc(N)nc2N)c1 | 2.98 | 4.68 | 
6 | CCCCCCCCOc1cc(Cc2cnc(N)nc2N)ccc1OC |  | 4.91 | Log 1/C [3]: Not detected
7 | Nc1ncc(Cc2cccc(Cl)c2)c(N)n1 | 3.46 | 4.92 | 
8 | COc1cc(Cc2cnc(N)nc2N)cc(OC)c1OC [TRIMETHOPRIM] | 5.34 | 6.61 | 
9 | CC1(C)N=C(N)N=C(N)N1c1cccc(OCc2ccc(Cl)c(Cl)c2)c1 |  |  | Log 1/C [4]: 4.01; Log 1/C [5]: 4.13; Log 1/Ki app [6]: 6.15
10 | CC(C)(C)c1cccc(OCc2cccc(N3C(N)=NC(N)=NC3(C)C)c2)c1 |  |  | Log 1/C [4]: 4.19; Log 1/C [5]: 4.1; Log 1/Ki app [6]: 6.06
11 | COCCOc1c(OC)cc(Cc2cnc(N)nc2N)cc1OC [TETROXOPRIM] | 4.72 | 5.83 | 
12 | CC1(C)N=C(N)N=C(N)N1c1cccc(S(=O)(=O)F)c1 | 2 | 2.5 | 
13 | COc1ccc(Cc2cnc(N)nc2N)cc1 | 3.46 and 3.7 | 5.24 and 4.77 | 
14 | Nc1ncc(Cc2cccc(O)c2)c(N)n1 | 2.94 | 4.35 | 
15 | CS(=O)(=O)Oc1cccc(Cc2cnc(N)nc2N)c1 | 3.35 | 4.59 | 
16 | CC1(C)N=C(N)N=C(N)N1c1cccc(COc2cccc(CO)c2)c1 |  |  | Log 1/C [4]: 2.51; Log 1/C [5]: 2.38; Log 1/Ki app [6]: 6.19
17 | COc1cc(Cc2cnc(N)nc2N)cc(OC)c1 | 4.55 | 6.08 | 
18 | Cc1cccc(SCc2cccc(N3C(N)=NC(N)=NC3(C)C)c2)c1 |  |  | Log 1/C [4]: 3.76; Log 1/C [5]: 3.87; Log 1/Ki app [6]: 6.57
19 | CN(Cc1cnc2nc(N)nc(N)c2n1)c1ccc(C(=O)N[C@@H](CCC(=O)O)C(=O)O)cc1 [METHOTREXATE] | 2.7 | 3.76 | 
20 | CN(C)c1ccc(Cc2cnc(N)nc2N)cc1 | 3.46 | 4.94 | 
21 | CCCCCCCCCCCCCCOc1cccc(N2C(N)=NC(N)=NC2(C)C)c1 |  |  | Log 1/Ki app [6]: 5.85
22 | COCCOc1ccc(Cc2cnc(N)nc2N)cc1 | 3.11 | 4.61 | 
23 | CC1(C)N=C(N)N=C(N)N1c1cccc(COc2cccc(C#N)c2)c1 |  |  | Log 1/C [4]: 3.02; Log 1/C [5]: 2.74; Log 1/Ki app [6]: 6.05
24 | Nc1ncc(Cc2ccc([N+](=O)[O-])cc2)c(N)n1 | 3.43 | 4.53 | 
25 | COc1cc(Cc2cnc(N)nc2N)cc(OC)c1SC [METIOPRIM] | 5.66 | 6.97 | 
26 | CCCCOc1cccc(N2C(N)=NC(N)=NC2(C)C)c1 |  |  | Log 1/C [4]: 3.49; Log 1/C [5]: 3.29
27 | CCCCCCOc1cccc(Cc2cnc(N)nc2N)c1 | 4.53 | 4.81 | 

Row | Compound | Log 1/C [1] | Log 1/C [2] | other results
28 | CCCCCCCCCCCCOc1cccc(N2C(N)=NC(N)=NC2(C)C)c1 |  |  | Log 1/Ki app [6]: 5.88
29 | CCOc1cc(Cc2cnc(N)nc2N)ccc1OCc1ccccc1 |  | 5.04 | Log 1/C [7]: Not detected
30 | COCCOc1cccc(Cc2cnc(N)nc2N)c1 | 2.92 | 4.33 | 
31 | COc1ccc(Cc2cnc(N)nc2N)cc1OC [DIAVERIDINE] | 4.46 | 6.08 | 
32 | CC1(C)N=C(N)N=C(N)N1c1ccc(Cl)cc1 [CYCLOGUANIL] | 2.5 | 2.47 | 
33 | Nc1ncc(Cc2ccccc2)c(N)n1 | 2.92 | 4.28 | 
34 | CC1(C)N=C(N)N=C(N)N1c1cccc(COc2cccc(NC(=N)S)c2)c1 |  |  | Log 1/Ki app [6]: 6.17
35 | CC1(C)N=C(N)N=C(N)N1c1cccc(COc2cccc(Cl)c2)c1 |  |  | Log 1/Ki app [6]: 6.01
36 | COc1cccc(OCc2cccc(N3C(N)=NC(N)=NC3(C)C)c2)c1 |  |  | Log 1/C [4]: 3.26; Log 1/C [5]: 3.21; Log 1/Ki app [6]: 6.02
37 | C=C(C)c1c(OC)cc(Cc2cnc(N)nc2N)cc1OC | 5.66 | 6.63 | 
38 | CCc1cccc(OCc2cccc(N3C(N)=NC(N)=NC3(C)C)c2)c1 |  |  | Log 1/C [4]: 3.98; Log 1/C [5]: 3.67; Log 1/Ki app [6]: 5.95
39 | CCCCCCCCOc1c(OC)cc(Cc2cnc(N)nc2N)cc1OC |  | 5.18 | Log 1/C [3]: Not detected
40 | CCCCCCCCOc1cccc(Cc2cnc(N)nc2N)c1 | 4.41 |  | Log 1/C [8]: Not detected
41 | CCCCCCOc1ccc(Cc2cnc(N)nc2N)cc1 | 4.55 | 4.79 | 
42 | CCCCOc1ccc(Cc2cnc(N)nc2N)cc1 | 4.01 | 4.76 | 
43 | CC1(C)N=C(N)N=C(N)N1c1cccc(CSc2ccccc2)c1 |  |  | Log 1/C [4]: 3.52; Log 1/C [5]: 3.39
44 | COc1cc(Cc2cnc(N)nc2N)cc(OC)c1Br [BRODIMOPRIM] | 5.69 | 6.67 | 
45 | CCCCCCCOc1cccc(Cc2cnc(N)nc2N)c1 | 4.84 | 4.88 | 
46 | CC1(C)N=C(N)N=C(N)N1c1cccc(OCCOc2cccc(C(F)(F)F)c2)c1 | 4.14 | 4.01 | 
47 | CCCCCCCCCCCOc1cccc(N2C(N)=NC(N)=NC2(C)C)c1 |  |  | Log 1/C [4]: 5.5; Log 1/C [5]: 5.5; Log 1/Ki app [6]: 6.19
48 | Cc1cccc(OCc2cccc(N3C(N)=NC(N)=NC3(C)C)c2)c1 |  |  | Log 1/C [4]: 3.41; Log 1/C [5]: 3.27; Log 1/Ki app [6]: 6.27
49 | CCOCc1cccc(N2C(N)=NC(N)=NC2(C)C)c1 |  |  | Log 1/Ki app [6]: 5.92
50 | CC1(C)N=C(N)N=C(N)N1c1cccc(COc2cccc(NC(N)=O)c2)c1 |  |  | Log 1/Ki app [6]: 5.91
51 | CC1(C)N=C(N)N=C(N)N1c1cccc(OCC23CC4CC(CC(C4)C2)C3)c1 |  |  | Log 1/C [4]: 4.63; Log 1/C [5]: 4.49
52 | Cc1cccc(Cc2cnc(N)nc2N)c1 | 3.29 | 4.91 | 
53 | Cc1nc(N)nc(N)c1-c1ccc(Cl)c(Cl)c1 [METOPRINE] | 4.35 | 4.24 | 
